Measurements published in ChEMBL document CHEMBL1132993, “Novel benzofuran and benzothiophene biphenyls as inhibitors of protein tyrosine phosphatase 1B with antihyperglycemic properties” (J Med Chem, 2000).

Each compound was assayed on Mus musculus (assay: percentage decrease in plasma glucose in the ob/ob mouse model at 100 mg/kg/day administered per orally). Conditions: route oral.
Format: functional
In short: (§1)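 Genetically obese C57 B1/6J ob/ob diabetic mice, four to six per group, dosed orally once daily for 4 days. Plasma glucose is expressed as percent change relative to the vehicle-treated group, with p < 0.05 versus vehicle. Changes that are not significant are generally less than -15%. Ciglitazone served as the reference standard.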

Row | Compound | Decrease
1 | CCCCc1oc2ccccc2c1-c1ccc(-c2ccc(OC(Cc3ccccc3)C(=O)O)cc2)cc1 (stereo not drawn) | 34%
2 | O=C(O)C(Cc1ccccc1)Oc1ccc(-c2ccc(-c3c(Cc4ccccc4)oc4ccccc34)cc2)cc1 (stereo not drawn) | 40%
3 | CCCCc1sc2ccccc2c1-c1ccc(-c2ccc(O[C@@H](C(=O)O)c3ccccc3)cc2)cc1 | 28%
4 | CCCCc1oc2ccccc2c1Cc1ccc2c(Br)c(OC(Cc3ccccc3)C(=O)O)ccc2c1 (stereo not drawn) | 26%
5 | O=C(O)c1ccc(S(=O)(=O)Oc2c(Br)cc(-c3ccc(-c4c(Cc5ccccc5)sc5ccccc45)cc3)cc2Br)cc1O | 25%
6 | O=C(O)[C@@H](Cc1ccccc1)Oc1ccc(-c2ccc(-c3c(Cc4ccccc4)sc4ccccc34)cc2)cc1 | 37%
7 | CCCCc1oc2ccccc2c1C(=O)c1ccc2c(Br)c(OCn3cnnn3)ccc2c1 | 25%
8 | CCCCc1sc2ccccc2c1-c1ccc(-c2ccc(O[C@H](Cc3ccccc3)C(=O)O)cc2)cc1 | 27%
9 | O=C(O)[C@@H](Cc1ccccc1)Oc1ccc(-c2ccc(-c3c(Cc4ccccc4)oc4ccccc34)cc2)cc1 | 35%

These compounds were tested against T1, Tyrosine-protein phosphatase non-receptor type 1 (Homo sapiens, UniProt P18031) (assay: In vitro inhibitory activity against human recombinant protein tyrosine phosphatase 1b (PTP1B)). Conditions: not given.
T1 sequence (P18031 whole entry): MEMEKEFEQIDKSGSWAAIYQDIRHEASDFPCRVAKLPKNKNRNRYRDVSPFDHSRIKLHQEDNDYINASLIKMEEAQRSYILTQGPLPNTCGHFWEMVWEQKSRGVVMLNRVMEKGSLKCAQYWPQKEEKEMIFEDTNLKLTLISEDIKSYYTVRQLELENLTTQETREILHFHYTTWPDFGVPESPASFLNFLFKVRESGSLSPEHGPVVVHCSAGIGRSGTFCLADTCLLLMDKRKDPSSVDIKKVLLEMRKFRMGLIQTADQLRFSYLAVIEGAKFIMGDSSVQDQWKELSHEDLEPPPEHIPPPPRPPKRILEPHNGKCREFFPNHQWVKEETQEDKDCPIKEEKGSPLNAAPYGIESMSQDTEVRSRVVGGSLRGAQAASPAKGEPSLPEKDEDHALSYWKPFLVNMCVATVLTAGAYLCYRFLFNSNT
In short: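 Recombinant human PTP1B, diluted in pH 7.4 Tris-HCl/EDTA/β-mercaptoethanol buffer, preincubated 10 min at 37 °C with compound in HEPES pH 7.4. Reaction ran 30 min at 37 °C. Released phosphate was read by malachite green-ammonium molybdate at 650 nm, in quadruplicate. IC50 came from four-parameter logistic regression.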

Row | Compound | IC50
10 | O=C(O)CNc1cc(-c2ccc(-c3c(Cc4ccccc4)oc4ccccc34)cc2)ccc1OCCc1ccccc1 | 82 nM
11 | O=C(O)c1ccccc1C(=O)Nc1cc(-c2ccc(-c3c(Cc4ccccc4)oc4ccccc34)cc2)ccc1O | 160 nM
12 | Oc1ccc(-c2ccc(-c3c(Cc4ccccc4)oc4ccccc34)cc2)cc1 | 920 nM
13 | O=C(c1ccccc1)c1oc2ccccc2c1-c1ccc(-c2ccc(O)cc2)cc1 | 740 nM
14 | Oc1ccc(Cc2sc3ccccc3c2-c2ccc(-c3ccc(O)cc3)cc2)cc1 | 1080 nM
15 | COc1ccc(Cc2sc3ccccc3c2-c2ccc(-c3ccc(O[C@H](Cc4ccccc4)C(=O)O)cc3)cc2)cc1OC | 120 nM
16 | CCCCc1sc2ccccc2c1-c1ccc(-c2ccc(O[C@@H](C(=O)O)c3ccccc3)cc2)cc1 | 110 nM
17 | O=C(O)c1ccc(S(=O)(=O)Oc2ccc(-c3ccc(-c4c(Cc5ccccc5)oc5ccccc45)cc3)cc2C2CCCC2)cc1O | 28 nM
18 | O=C(O)[C@@H](Cc1ccccc1)Oc1ccc(-c2ccc(-c3oc4ccccc4c3Cc3ccccc3)cc2)cc1 | 350 nM
19 | CCOc1ccc(-c2cc(-c3ccc(-c4c(Cc5ccccc5)sc5ccccc45)cc3)ccc2OCC(=O)O)cc1 | 52 nM
20 | CCCCc1oc2ccccc2c1Cc1ccc2cc(O)ccc2c1 | 1300 nM
21 | O=C(O)c1ccc(COc2ccc(-c3ccc(-c4c(Cc5ccccc5)oc5ccccc45)cc3)cc2)cc1 | 360 nM
22 | O=C(O)[C@H](Cc1ccccc1)Oc1ccc(-c2ccc(-c3c(Cc4ccccc4)oc4ccc(F)cc34)cc2)cc1 | 130 nM
23 | Cc1ccc2oc(Cc3ccccc3)c(-c3ccc(-c4ccc(O[C@H](Cc5ccccc5)C(=O)O)cc4)cc3)c2c1 | 410 nM
24 | O=C(O)[C@H](Cc1ccccc1)Oc1ccc(-c2ccc(-c3c(Cc4ccccc4)oc4ncccc34)cc2)cc1 | 590 nM
25 | O=C(O)COc1ccc(-c2ccc(-c3c(Cc4ccccc4)sc4ccccc34)cc2)cc1-c1ccccc1 | 100 nM
26 | CCCCc1oc2ccccc2c1Cc1ccc2c(Br)c(OCn3cnnn3)ccc2c1 | 700 nM
27 | Cc1oc(-c2ccc(C(F)(F)F)cc2)nc1-c1ccc2c(Br)c(OCC(=O)O)ccc2c1 | 1300 nM
28 | O=C(O)[C@H](Cc1ccccc1)Oc1ccc(-c2ccc(-c3c(Cc4ccccc4)oc4ccccc34)cc2)cc1C1CCCC1 | 55 nM
29 | COC(=O)C(CCNC(=O)c1ccccc1C(=O)O)Oc1c(Br)cc(-c2ccc(-c3c(Cc4ccccc4)sc4ccccc34)cc2)cc1Br (stereo not drawn) | 54 nM
30 | O=C(O)[C@@H](Cc1ccccc1)Oc1ccc(-c2ccc(-c3c(Cc4ccccc4)sc4ccccc34)cc2)cc1-c1ccc(Cl)cc1 | 52 nM
31 | O=C(O)c1ccccc1C(=O)NCCC(Oc1c(Br)cc(-c2ccc(-c3c(Cc4ccccc4)sc4ccccc34)cc2)cc1Br)C(=O)O (stereo not drawn) | 180 nM
32 | CCCCc1oc2ccccc2c1C(=O)c1ccc2c(Br)c(OCn3cnnn3)ccc2c1 | 1100 nM
33 | O=C(O)CCCOc1ccc(-c2ccc(-c3c(Cc4ccccc4)sc4ccccc34)cc2)cc1Br | 170 nM

Row | Compound | IC50
34 | O=C(O)[C@H](CCN1C(=O)c2ccccc2C1=O)Oc1ccc(-c2ccc(-c3c(Cc4ccccc4)oc4ccccc34)cc2)cc1 | 340 nM
35 | Cc1oc(-c2ccc(C(F)(F)F)cc2)nc1-c1ccc(-c2ccc(OCn3cnnn3)cc2)cc1 | 900 nM
36 | CCCCc1oc2ccccc2c1Cc1ccc(-c2ccc(OCn3cnnn3)cc2)cc1 | 510 nM
37 | CCCCc1oc2ccccc2c1C(O)c1ccc2cc(O)ccc2c1 (stereo not drawn) | 1100 nM
38 | COc1cccc(-c2cc(-c3ccc(-c4c(Cc5ccccc5)sc5ccccc45)cc3)ccc2OCC(=O)O)c1OC | 71 nM
39 | O=C(O)C(CCN1C(=O)c2ccccc2C1=O)Oc1c(Br)cc(-c2ccc(-c3c(Cc4ccccc4)sc4ccccc34)cc2)cc1Br (stereo not drawn) | 44 nM
40 | O=C(O)[C@@H](Cc1ccccc1)Oc1ccc(-c2ccc(-c3c(Cc4nccs4)sc4ccccc34)cc2)cc1 | 1160 nM
41 | CCCCc1sc2ccccc2c1-c1ccc(-c2ccc(O[C@H](Cc3ccccc3)C(=O)O)cc2)cc1 | 170 nM
42 | CCCCc1oc2ccccc2c1Cc1ccc2c(I)c(O)ccc2c1 | 380 nM
43 | CCCCc1sc2ccccc2c1-c1ccc(-c2ccc(O)cc2)cc1 | 700 nM
44 | CC[C@H](Oc1c(Br)cc(-c2ccc(-c3c(Cc4ccccc4)oc4ccccc34)cc2)cc1Br)C(=O)O | 130 nM
45 | Oc1ccc(-c2ccc(-c3c(Cc4ccc(O)cc4O)sc4ccccc34)cc2)cc1 | 580 nM
46 | O=C(O)[C@H](CCc1ccccc1)Oc1ccc(-c2ccc(-c3c(Cc4ccccc4)oc4ccccc34)cc2)cc1 | 220 nM
47 | CCCCc1oc2ccccc2c1Cc1ccc2c(I)c(OC(Cc3ccccc3)C(=O)O)ccc2c1 (stereo not drawn) | 320 nM
48 | CCCCc1oc2ccccc2c1C(=O)c1ccc2c(Br)c(OC(Cc3ccccc3)C(=O)O)ccc2c1 (stereo not drawn) | 1200 nM
49 | O=C(O)COc1ccc(-c2ccc(-c3c(Cc4ccccc4)oc4ccccc34)cc2)cc1C1CCCC1 | 170 nM
50 | COc1ccc(-c2cc(-c3ccc(-c4c(Cc5ccccc5)sc5ccccc45)cc3)ccc2O[C@H](Cc2ccccc2)C(=O)O)cc1 | 53 nM
51 | COc1ccc(-c2cc(-c3ccc(-c4c(Cc5ccccc5)sc5ccccc45)cc3)cc(Br)c2OCC(=O)O)c(OC)c1 | 47 nM
52 | Oc1c(I)cc(-c2ccc(-c3c(Cc4ccccc4)sc4ccccc34)cc2)cc1I | 520 nM
53 | CCCCc1oc2ccccc2c1Cc1ccc2c(Br)c(OCC(=O)O)ccc2c1 | 1400 nM
54 | CC(=O)Oc1cc(S(=O)(=O)Oc2ccc(-c3ccc(-c4coc5ccccc45)cc3)cc2)ccc1C(=O)O | 1160 nM
55 | O=C(O)COc1c(Br)cc(-c2ccc(-c3c(Cc4ccccc4)sc4ccccc34)cc2)cc1Br | 100 nM
56 | Cc1oc(-c2ccc(C(F)(F)F)cc2)nc1-c1cccc(-c2ccc(OC(Cc3ccccc3)C(=O)O)cc2)c1 (stereo not drawn) | 1600 nM
57 | O=C(O)[C@@H](Cc1ccccc1)Oc1ccc(-c2ccc(-c3c(Cc4ccc(F)cc4)sc4ccccc34)cc2)cc1 | 120 nM

What follows are compounds tested on Mus musculus (assay: percentage decrease in plasma glucose in the ob/ob mouse model at 25 mg/Kg/day administered per orally). Conditions: not given.
Format: functional
In short: as §1

Row | Compound | Decrease
58 | O=C(O)c1ccc(S(=O)(=O)Oc2ccc(-c3ccc(-c4c(Cc5ccccc5)oc5ccccc45)cc3)cc2)cc1O | 18%
59 | COc1ccc(Cc2sc3ccccc3c2-c2ccc(-c3ccc(O[C@H](Cc4ccccc4)C(=O)O)cc3)cc2)cc1OC | 24%
60 | COc1ccc(-c2cc(-c3ccc(-c4c(Cc5ccccc5)sc5ccccc45)cc3)cc(Br)c2OCC(=O)O)cc1 | 30%
61 | COc1ccc(-c2cc(-c3ccc(-c4c(Cc5ccccc5)sc5ccccc45)cc3)cc(-c3ccc(OC)cc3)c2OCC(=O)O)cc1 | 26%
62 | COc1ccc(Cc2sc3ccccc3c2-c2ccc(-c3ccc(O[C@H](Cc4ccccc4)C(=O)O)cc3)cc2)c(OC)c1 | 24%
63 | Cc1oc(-c2ccc(C(F)(F)F)cc2)nc1-c1ccc(-c2ccc(OC(Cc3ccccc3)C(=O)O)cc2)cc1 (stereo not drawn) | 27%
